Molecules are shown by their SMILES. Calls of active or inactive are those of the source.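 The calls were made as follows: active = inhibition of the malaria parasite aminopeptidase at 45% or more; inactive = inhibition below 45%.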

Sequence of Aminopeptidase N (Plasmodium falciparum (isolate 3D7)) (O96935 whole entry, looked up): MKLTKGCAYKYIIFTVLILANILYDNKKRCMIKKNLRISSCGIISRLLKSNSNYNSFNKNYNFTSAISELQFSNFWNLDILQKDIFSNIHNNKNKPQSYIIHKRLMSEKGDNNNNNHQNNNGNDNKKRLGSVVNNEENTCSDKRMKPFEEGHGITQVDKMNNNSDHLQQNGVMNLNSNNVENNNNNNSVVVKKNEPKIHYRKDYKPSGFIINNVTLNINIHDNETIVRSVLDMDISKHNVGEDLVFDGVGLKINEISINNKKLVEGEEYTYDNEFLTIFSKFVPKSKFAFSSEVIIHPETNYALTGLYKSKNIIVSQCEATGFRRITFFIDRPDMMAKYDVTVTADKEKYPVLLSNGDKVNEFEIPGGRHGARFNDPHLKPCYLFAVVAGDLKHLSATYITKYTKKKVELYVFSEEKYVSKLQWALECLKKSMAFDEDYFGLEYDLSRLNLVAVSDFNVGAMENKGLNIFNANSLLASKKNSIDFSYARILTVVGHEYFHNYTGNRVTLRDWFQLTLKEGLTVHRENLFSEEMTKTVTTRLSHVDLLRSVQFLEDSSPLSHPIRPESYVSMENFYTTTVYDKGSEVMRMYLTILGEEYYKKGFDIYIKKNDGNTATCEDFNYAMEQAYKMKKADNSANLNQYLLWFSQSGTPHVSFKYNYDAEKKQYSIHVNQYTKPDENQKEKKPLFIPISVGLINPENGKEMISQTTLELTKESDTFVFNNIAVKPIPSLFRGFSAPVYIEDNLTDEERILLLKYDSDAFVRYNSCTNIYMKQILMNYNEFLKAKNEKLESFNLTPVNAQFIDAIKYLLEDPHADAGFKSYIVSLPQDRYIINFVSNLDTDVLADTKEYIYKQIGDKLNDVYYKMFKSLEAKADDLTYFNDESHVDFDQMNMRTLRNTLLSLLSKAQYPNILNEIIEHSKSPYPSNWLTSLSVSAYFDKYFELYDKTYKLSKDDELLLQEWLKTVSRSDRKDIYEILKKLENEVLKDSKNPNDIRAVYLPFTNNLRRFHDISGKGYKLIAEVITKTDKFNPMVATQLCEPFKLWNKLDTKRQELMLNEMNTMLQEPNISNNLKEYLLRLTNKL

This test addresses Aminopeptidase N (Plasmodium falciparum (isolate 3D7)) (UniProt O96935). Kind of test: P. falciparum M1 aminopeptidase enzyme inhibition – biochemical, fluorescence, recombinant enzyme, assay provider, late-stage follow-up (AID 492978). To be noted: recombinant PfM1AAP, H-Leu-NHMec fluorescence; at 5 µM; hits give high values. The gist of the method:
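System: Recombinant Plasmodium falciparum M1 alanyl aminopeptidase (rPfM1AAP) | Amount: Enzyme at 1 µg/mL | Detection: Kinetic fluorescence, excitation 370 nm, emission 460 nm | Incubation: 10 min preincubation, 30 min kinetic reading | Doses: Single test compound dose of 5 µM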
As for `COc1ccccc1-c1nc2ccccc2c(=O)n1NC(=O)c1cccs1`, the inhibition was 38% (inactive).

Take `O=C(NCc1cccc(F)c1)C1CCN(S(=O)(=O)Cc2ccccc2)CC1`: the inhibition is 69%.

On to `O=C(O)CCC(=O)N1N=C(c2c(-c3ccccc3)c3cc(Cl)ccc3[nH]c2=O)CC1c1cccs1` (stereo not drawn), for which the inhibition is 13% (inactive).

Turning to `O=C(O)CCC(=O)N1N=C(c2c(-c3ccccc3)c3cc(Cl)ccc3[nH]c2=O)CC1c1ccco1` (stereo not drawn), the inhibition was 13% (inactive).

Consider `COc1ccc(OC)c(/C=C2\SC(=S)N(C(C(=O)O)c3ccccc3)C2=O)c1` (stereo not drawn), for which the inhibition is 16% (inactive).

For the compound `O=C1N=c2ccccc2=C1c1sc(=S)n(NC(=O)c2cccc(O)c2)c1O`, the inhibition is 48%.

On to `O=C1/C(=C/c2cccs2)SC(=S)N1NS(=O)(=O)c1ccccc1`, for which the inhibition was 20% (inactive).

In the case of `CC(=O)N1N=C(c2c(O)n(C)c(=O)n(C)c2=O)CC1c1ccccc1` (stereo not drawn), the inhibition is 7% (inactive).

For the compound `O=C1N=c2ccccc2=C1c1sc(=S)n(NC(=O)c2ccccc2)c1O`, the inhibition is 13% (inactive).

In the case of `O=C(Nn1c(C2CCC2)nc2ccccc2c1=O)c1cccs1`, the inhibition is 8% (inactive).

Regarding `O=C(NCCC1=CCCCC1)C1CCN(S(=O)(=O)c2ccc(Br)s2)CC1`, the inhibition was 45%.

In the case of `O=C(NCc1ccco1)C1CCCN(S(=O)(=O)c2cccc3nonc23)C1` (stereo not drawn), the inhibition is 17% (inactive).

On to `COc1ccc(C2CC(c3c(-c4ccccc4)c4cc(Cl)ccc4[nH]c3=O)=NN2C(=O)CCC(=O)O)cc1` (stereo not drawn), for which the inhibition was 0% (inactive).

The values are drawn from PubChem BioAssay AID492978 (The Scripps Research Institute Molecular Screening Center, 2010).
